Drawing on ChEMBL document CHEMBL1212863, “Synthesis, and biological evaluation of 2-(4-aminophenyl)benzothiazole derivatives as photosensitizing agents” (2010), this text covers Activity and viability for ten compounds.

The source made the active and inactive calls. The rule behind the calls is not given here.

A short description of assay [1]: Cell cycle arrest in human BCC cells assessed as accumulation at sub G1 phase at 4 uM incubated for 4 hrs followed by 1 J/cm'2 UV irradiation measured after 24 hrs […]. The assay is classed as functional. The method in brief:
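BCC cells (ATCC; RPMI1640, 10% FCS) exposed 4 h to agent, rinsed, irradiated in PBS with UVA (365 nm peak, 0.75 mW/cm²) at 1 J/cm². After 24 h, cells were fixed in 50% cold ethanol at −20 °C, treated with 100 µg/mL RNase A for 20 min at 37 °C, and stained with 50 µg/mL PI. 10,000 events were read by flow cytometry; the sub-G1 fraction was counted as apoptotic.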
On the technique in general: Flow cytometry measures light scatter and fluorescence of single cells or particles in a stream.

The nature of assay [2]: Induction of apoptosis in human BCC cells assessed as decrease in intracellular ATP level at 2 uM incubated for 4 hrs followed by 1 J/cm'2 UV irradiation […]. Further details: scale not given: the % may be the effect or the level left. The assay is classed as functional.
Assay [3] concerns BCC. Kind of assay: Inhibition of MAPK phosphorylation in human BCC cells at 4 uM incubated for 4 hrs followed by 1 J/cm'2 UV irradiation. The assay is classed as cell-based. The method in brief:
(§1)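 BCC cells were exposed to drug with UVA irradiation. Blots were blocked in 5% milk/PBS-T and probed for total and phospho-ERK, p38 and JNK. HRP secondaries and chemiluminescence were used; bands were quantified by densitometric scanning.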

Assay [4] in a line: Phototoxicity against human BCC cells assessed as cell viability at 4 uM incubated for 4 hrs followed by 0.25 J/cm'2 UV irradiation measured after 24 hrs by MTT assay. Conditions: light or radiation study, read-out: Activity. The assay is classed as functional. The method, boiled down:
(§2)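 MTT assay: BCC cells were seeded at 2500/well and attached overnight. Cells were incubated 4 h with drug in triplicate, rinsed, irradiated in PBS with 365 nm UVA (0.25, 0.5 or 1 J/cm²), then returned to medium. After 24 h, MTT was added for 2 h at 37 °C, formazan was dissolved in DMSO, and absorbance was read at 540 nm relative to untreated controls.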
On the technique in general: Formazan colour is commonly taken as a measure of viable cells.

For assay [5], the target named is c-Jun N-terminal kinase, JNK (Homo sapiens) (UniProt P45983+P53779+P45984). Kind of assay: Inhibition of JNK phosphorylation in human BCC cells at 4 uM incubated for 4 hrs followed by 1 J/cm'2 UV irradiation. The assay is classed as cell-based. The method in brief: as §1
Assay [6] has as its system BCC. Kind of assay: Induction of ERK phosphorylation in human BCC cells at 4 uM incubated for 4 hrs followed by 1 J/cm'2 UV irradiation.
Assay [7] can be described thus: Induction of apoptosis in human BCC cells assessed as caspase3 activation at 4 uM incubated for 4 hrs followed by 1 J/cm'2 UV irradiation measured after 24 hrs […].
Assay [8] concerns BCC. Briefly: Induction of apoptosis in human BCC cells assessed as decrease in mitochondrial potential at 2 uM incubated for 4 hrs followed by 1 J/cm'2 UV irradiation measured after 24 hrs. The assay is classed as functional, cell-based. The method, boiled down: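 BCC dishes grown 24 h were pretreated 4 h at 0, 2 or 4 µM and given 1 J/cm² UVA, then trypsinized. Cells were stained 30 min at room temperature with DiOC₆ (100 nM/mL), washed, and read immediately by flow cytometry (FL-1, 530/30 nm). The percentage of cells with reduced Δψmt was scored from 10,000 cells. Three independent experiments were run.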

The nature of assay [9]: Phototoxicity against human BCC cells assessed as cell viability at 4 uM incubated for 4 hrs followed by 0.5 J/cm'2 UV irradiation measured after 24 hrs by MTT assay. The assay is classed as functional. Conditions: light or radiation study, read-out: Activity. The method, boiled down: as §2
The nature of assay [10]: Induction of apoptosis in human BCC cells assessed as caspase3 activation at 4 uM incubated for 4 hrs followed by 1 J/cm'2 UV irradiation measured after 24 hrs […]. The assay is classed as functional. Conditions: in the assay text read “2 uM” for “4 uM”. The method, boiled down: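 Caspase-3 was measured in BCC cells 24 h after 4 h drug exposure and 1 J/cm² UVA (365 nm) given in PBS. Pellets were lysed in cold buffer (25 µL per 10⁶ cells), spun at 12,000 rpm for 10 min at 4 °C, and the supernatant assayed colorimetrically by pNA release at 405 nm. Results are mean SD.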

The nature of assay [11]: Induction of apoptosis in human BCC cells assessed as decrease in intracellular ATP level at 4 uM incubated for 4 hrs followed by 1 J/cm'2 UV irradiation […]. Set-up: scale not given: the % may be the effect or the level left. The assay is classed as functional.
A short description of assay [12]: Phototoxicity against human BCC cells assessed as cell viability at 4 uM incubated for 4 hrs followed by 1 J/cm'2 UV irradiation measured after 24 hrs by MTT assay. The assay is classed as functional. Conditions: light or radiation study, read-out: Activity. The method in brief: as §2
For assay [13], the system named is BCC. Briefly: Induction of apoptosis in human BCC cells assessed as increase in intracellular H2O2 level at 4 uM incubated for 4 hrs followed by 1 J/cm'2 UV irradiation […]. The assay is classed as functional, cell-based. The method in brief: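 ROS was measured in BCC cells given 0–4 µM drug, with or without catalase (800 U/mL) pretreatment, and then irradiated with UVA. Immediately after irradiation, DCFH-DA (10 µM) was added for 30 min at 37 °C. DCF fluorescence was read by flow cytometry on FL-1.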

On to `Nc1ccc(-c2nc3ccccc3s2)cc1`, for which, in assay [1], the Activity was 6.5%.
With `Nc1ccc(-c2nc3ccc(C(F)(F)F)cc3s2)cc1`, the Activity in [2] stood at 30%; in assay [7], 27.5%; in [10], 19.5%; in assay [1], 35.4%; in [11], 45%. For the same compound, the result (in the assay on BCC [3]; in assay [5]) was inactive. The viability at 4 µM is 71% in assay [4], 65% in assay [9] and 45% in assay [12]. The outcome in the assay on BCC [6], in the assay on BCC [8] and in the assay on BCC [13] was Active.
In the case of `Cc1cc(-c2nc3ccc(C(F)(F)F)cc3s2)ccc1N`, the Activity in assay [1] came to 6.4%.
With `CCc1ccc2nc(-c3ccc(N)c(C)c3)sc2c1`, the Activity in assay [1] turned out to be 13.8%.
Same read-out and setting: next, `Cc1ccc2nc(-c3ccc(N)cc3)sc2c1`: 13.4%.
On the same count and under the same terms, with `COc1ccc2nc(-c3ccc(N)cc3)sc2c1` the figure was 6.5%; with `COc1ccc2nc(-c3ccc(N)c(C)c3)sc2c1`, 14.8%.
Take `COc1cccc2nc(-c3ccc(N)cc3)sc12`: the Activity in assay [1] amounted to 24.4%.
Still for that read-out and setting: with `CCc1ccc2nc(-c3ccc(N)cc3)sc2c1` the figure was 29.2%; with `Cc1cc(-c2nc3ccccc3s2)ccc1N`, 13.6%.
